PfGluPho inh: PfG6PD (Plasmodium falciparum) enzyme inhibition. PfGluPho enzyme, NADPH resazurin-diaphorase fluorescence. inhibition, % at 20 µM. 0.78% of 350,000 active. AID 504690;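 active = inhibition reaching at least a set limit at 20 µM in the primary screen, cut at about 59% in these data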
Diaphorase inh: counter-screen for diaphorase-based assays: diaphorase inhibitors and chemical oxidizers. diaphorase resazurin-to-resorufin fluorescence, NADH, 16 min; bacterial (C. kluyveri) enzyme, not human. 0.69% of 190,000 active. inhibition, % at 20 µM;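 active = primary screen inhibition at 20 µM above a set limit, cut at about 50% in these data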
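Assay system: diaphorase enzyme from Clostridium kluyveri; Input: enzyme working solution with 0.14 U/mL diaphorase; Timing: 16 min at room temperature; Technique: resorufin fluorescence, excitation 544 nm, emission 590 nm; Benchmarks: positive control minus NADH, DMSO neutral control.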
G6PDH CS: counter-screen for G6PDH assay hits: L. mesenteroides G6PDH inhibition. 0.12% of 200,000 active. inhibition, % at 5 µM. Purified L. mesenteroides G6PDH, diaphorase/resazurin coupled fluorescence, 45 min. AID 1020; in the data active = inhibition above about 50%
HKDC1 inh: blocks human hexokinase HKDC1 activity | Q2TB90 | recombinant HKDC1, G6PDH/diaphorase resazurin coupled fluorescence | inhibition, % at 20 µM | 0.16% of 340,000 active;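 active = inhibition above about 35% when tested at 20 µM, limit read from the data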
Target sequence (Q2TB90 whole entry, looked up): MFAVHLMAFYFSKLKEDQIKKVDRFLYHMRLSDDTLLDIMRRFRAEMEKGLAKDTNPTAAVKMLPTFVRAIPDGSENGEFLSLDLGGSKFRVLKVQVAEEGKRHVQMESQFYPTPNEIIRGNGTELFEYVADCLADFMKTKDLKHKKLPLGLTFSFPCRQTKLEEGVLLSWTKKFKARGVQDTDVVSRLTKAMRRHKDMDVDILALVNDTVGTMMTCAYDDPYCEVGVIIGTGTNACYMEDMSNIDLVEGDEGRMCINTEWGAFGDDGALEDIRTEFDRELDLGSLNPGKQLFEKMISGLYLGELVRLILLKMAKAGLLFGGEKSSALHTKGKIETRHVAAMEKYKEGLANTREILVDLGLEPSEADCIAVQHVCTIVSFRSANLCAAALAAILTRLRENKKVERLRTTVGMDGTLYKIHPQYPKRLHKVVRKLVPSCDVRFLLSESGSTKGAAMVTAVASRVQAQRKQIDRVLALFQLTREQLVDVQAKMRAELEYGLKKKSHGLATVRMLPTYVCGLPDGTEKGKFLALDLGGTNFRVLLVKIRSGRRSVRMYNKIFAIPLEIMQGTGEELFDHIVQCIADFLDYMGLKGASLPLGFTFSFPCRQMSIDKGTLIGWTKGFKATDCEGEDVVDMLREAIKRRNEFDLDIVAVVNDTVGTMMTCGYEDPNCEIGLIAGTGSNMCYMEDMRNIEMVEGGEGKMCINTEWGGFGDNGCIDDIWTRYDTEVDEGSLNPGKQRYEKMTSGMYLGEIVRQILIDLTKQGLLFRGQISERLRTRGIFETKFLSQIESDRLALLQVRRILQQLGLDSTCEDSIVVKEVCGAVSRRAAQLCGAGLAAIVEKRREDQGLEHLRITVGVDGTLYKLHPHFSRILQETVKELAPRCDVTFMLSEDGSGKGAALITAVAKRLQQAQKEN
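Assay system: recombinant HKDC1 hexokinase; detection: coupled resazurin fluorescence, excitation 525 nm, emission 613 nm; benchmarks: DMSO-plus-enzyme-mix negative control, buffer-substituted positive control; compound dosing: single 20 µM dose; schedule: 90 min at room temperature in dark; also added: glucose plus 1 mM ATP as hexokinase substrates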
PfGluPho conf: PfG6PD inhibition, single-dose confirmed | shares compounds with PfGluPho inh | inhibition, % at 20 µM | 34% of 2,400 active | recombinant PfGluPho, NADPH-diaphorase-resazurin fluorescence;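 active = inhibition of at least 50% at 20 µM in any single replicate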
Diaphorase 10uM: inhibits diaphorase or oxidizes, flagging false PfG6PD hits | AID 504862 | diaphorase-coupled resazurin reduction, fluorescence, NADPH 10 uM | shares compounds with PfGluPho inh | 39% of 820 active | inhibition, % at 20 µM;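 active = average inhibition reaching 50% or more with the compound at 20 µM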;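 note: resorufin red fluorescence formed as diaphorase reduces resazurin using NADPH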
Diaph ctr 30uM: diaphorase inhibition or oxidation at 30 uM NADPH | shares compounds with PfGluPho inh | 29% of 820 active | inhibition, % at 20 µM | Diaphorase/resazurin coupled assay, resorufin fluorescence;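 active = inhibition averaging 50% or more, tested at 20 µM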
Each line names hits and unclear results; the compound was inactive in the other large screens (follow-up assays come after a bar, where shown). Shown are actives, neighbours in structure and some others; about 1.3% of the full set was active somewhere.

O=[N+]([O-])c1cnc(Sc2ccncn2)s1	none (no result: Diaphorase inh, G6PDH CS)
O=C(/C=C/c1ccco1)Nc1scc(-c2ccccc2)c1C(=O)O	PfGluPho inh 75.2 (no result: Diaphorase inh, G6PDH CS) | PfGluPho conf inactive
Cc1c(Cc2ccccc2)c(=O)oc2cc(O)ccc12	none (no result: Diaphorase inh, G6PDH CS)
Cc1nn(-c2ccccc2)c(C)c1/C=N/n1c(-c2ccc(Cl)cc2)n[nH]c1=S	none
CC(C)Cc1nc2sc3c(NCc4ccco4)ncnc3c2c2c1COC(C)(C)C2	none
C#CCOCCOCCOCCNc1nc(N2CCN(C(=O)CCCCCCCCCCNC(=O)[C@H](CCCCN)n3cc(CCO)nn3)CC2)nc(N2CCN(C(=O)CCCCCCCCCCNC(=O)[C@H](CCCCN)n3cc(CCO)nn3)CC2)n1	PfGluPho inh 68 (no result: Diaphorase inh, G6PDH CS) | PfGluPho conf inactive
COc1ccc2cc(C(=O)C3CCCN(C(=O)C4=NN(C)C(=O)CC4)C3)ccc2c1 (configuration not stated)	none (no result: Diaphorase inh, G6PDH CS)
CN(C)C(CNC(=O)CCc1c[nH]c2ccccc12)c1ccccc1 (configuration not stated)	none (no result: Diaphorase inh, G6PDH CS)
c1cncc(-c2nnc(-c3cccnc3)nn2)c1	PfGluPho inh 77.4 | PfGluPho conf inactive
Cc1cccc(-c2nc3ccccc3c(=O)n2NC(=S)N(C)C)c1	PfGluPho inh 61.8 | PfGluPho conf inactive
N#CC1=C2SCC(O)(c3ccccc3)N2C(=O)CC1c1ccccc1 (configuration not stated)	none
COc1ccc(-n2cnc(=S)[nH]c2=S)cc1	PfGluPho inh 75 (no result: Diaphorase inh, G6PDH CS) | PfGluPho conf inactive
Cc1ccc(-n2c(N)c(C(N)=O)sc2=S)cc1	PfGluPho inh 69 | PfGluPho conf inactive
O=C(COc1ccc(S(=O)(=O)N2CCOCC2)cc1Cl)NCc1ccc2c(c1)OCO2	none (no result: Diaphorase inh, G6PDH CS, HKDC1 inh)
Cc1c(Cc2ccccc2)[n+](=O)c2ccccc2n1[O-]	none (no result: Diaphorase inh, G6PDH CS, HKDC1 inh)
Cc1ccccc1C(=O)NCC(=O)NCC1(N2CCOCC2)CCCCC1	none (no result: Diaphorase inh, G6PDH CS)
COc1ccc(NC(=O)N(C)C[C@H]2Oc3ccc(NC(=O)Cn4cnnn4)cc3C(=O)N([C@H](C)CO)C[C@@H]2C)cc1	none (no result: Diaphorase inh, G6PDH CS)
O=c1[nH]c(CN2CCN(c3ccc(O)cc3)CC2)nc2scc(-c3ccc(Cl)cc3)c12	PfGluPho inh 78 | PfGluPho conf inactive
Cc1nnc(SCc2nc3scc(-c4ccccc4)c3c(=O)[nH]2)s1	PfGluPho inh 60.4 (no result: Diaphorase inh, G6PDH CS) | PfGluPho conf inactive
CCOc1ccc(C(=O)NCC(=O)NCC(c2ccc(OC)cc2)N2CCOCC2)cc1OCC (configuration not stated)	none (no result: Diaphorase inh, G6PDH CS)
COc1ccc(C)cc1Nc1n[n+](-c2ccccc2)c(-c2c(Cl)cccc2Cl)s1	PfGluPho inh 73 (no result: Diaphorase inh, G6PDH CS) | PfGluPho conf inactive
CN(C)c1cccc(C(=O)Nc2cccc(F)c2)c1	PfGluPho inh 68.1 | PfGluPho conf inactive
CCOC(=O)c1sc(NC(=O)C2=COCCO2)c(C#N)c1C	none (no result: Diaphorase inh, G6PDH CS)
Cc1ccc(C)c(NS(=O)(=O)c2cc(C(N)=O)ccc2C)c1	none
O=S1(=O)CCOC(CO)CN1Cc1ccc(Cl)c(Cl)c1 (configuration not stated)	none (no result: Diaphorase inh, G6PDH CS)
Cc1ccc(C(=O)N(CC(=O)Nc2ccc(Cl)c(Cl)c2)Cc2ccco2)cc1	none
Cc1cc(C)c2[nH]c(O)c(N=NC3=NC(=O)CS3)c2c1	none (no result: Diaphorase inh, G6PDH CS)
CCOc1ccccc1C(=O)NCC(=O)NNC(=O)c1cccc(S(=O)(=O)Nc2ccc(OC)cc2)c1	none (no result: Diaphorase inh, G6PDH CS)
O=C(Nc1scc(-c2ccccc2)c1C(=O)O)c1ccc(F)cc1	none (no result: Diaphorase inh, G6PDH CS)
CCCCCn1c(N2CCC(Cc3ccccc3)CC2)nc2c1c(=O)[nH]c(=O)n2C	PfGluPho inh 66 (no result: Diaphorase inh, G6PDH CS) | PfGluPho conf inactive
O=C(OCC(=O)N1CCN(c2ccccc2)CC1)C1CCCN1S(=O)(=O)c1ccc(Cl)cc1 (configuration not stated)	none (no result: Diaphorase inh, G6PDH CS)
CC(=O)C(Sc1nn(C)c(=S)s1)C(=O)Nc1ccccc1 (configuration not stated)	PfGluPho inh 61 | PfGluPho conf inactive
CCc1ccc(C(=O)/C=C/c2cnn(C)c2C)s1	PfGluPho inh 59.4 | PfGluPho conf inactive
O=C(C1CC1)N1CCc2cc(S(=O)(=O)N3CCOCC3)ccc21	none
Brc1cccc(-c2nnc(SCc3nc4ccccc4[nH]3)o2)c1	PfGluPho inh 60.1 | PfGluPho conf inactive
Cc1cc(C)c2c(-n3cccc3)c(NC(=O)OC(C)C)sc2n1	PfGluPho inh 62 | PfGluPho conf inactive
COc1ccc(Br)cc1/C=N/NC(=O)CNC(=O)C1COc2ccccc2O1 (configuration not stated)	PfGluPho inh 119.1 (no result: Diaphorase inh, G6PDH CS) | PfGluPho conf 102.7 | Diaphorase 10uM 97.0 | Diaph ctr 30uM 76.5
Cc1ccc([C@H]2N[C@]3(CCCN(Cc4ccc(C(F)(F)F)cc4)C3=O)[C@H]3C(=O)N(C)C(=O)[C@@H]23)cc1	none (no result: Diaphorase inh, G6PDH CS, HKDC1 inh)
COc1ccc(CCNC(=O)c2ccc3c(c2)S(=O)(=O)N=C2CCCCCN23)cc1	none (no result: Diaphorase inh, G6PDH CS)
O=C(O)c1cc(-c2ccccc2)on1	none
Cc1c(C(=O)Nc2ccc(S(=O)(=O)Nc3ncccn3)cc2)oc2ccc(F)cc12	none (no result: Diaphorase inh, G6PDH CS)
COc1ccccc1NC(=O)c1ccc2[nH]c(C)c(C)c2c1	PfGluPho inh 81 (no result: Diaphorase inh, G6PDH CS) | PfGluPho conf inactive
COC(=O)c1cc2c(n1S(=O)(=O)c1ccc(C)cc1)C(=O)C(=O)c1[nH]cc(C(=O)OCc3ccccc3)c1-2	PfGluPho inh 77.5 (no result: Diaphorase inh, G6PDH CS) | PfGluPho conf 50.5 | Diaphorase 10uM inactive | Diaph ctr 30uM inactive
O=C(Cc1ccc(S(=O)(=O)N2CCOCC2)s1)Nc1cc(Cl)ccc1Cl	none (no result: Diaphorase inh, G6PDH CS)
O=C(COc1ccc(Br)cc1)Nc1ccc(N2CCOCC2)cc1N1CCOCC1	none (no result: Diaphorase inh, G6PDH CS)
Cc1ccc(NC(=S)N(CCN(C)C)Cc2cccs2)c(C)c1	PfGluPho inh 60.9 | PfGluPho conf inactive
Cc1cc(C)c(NC(=S)N(CCN(C)C)Cc2cccs2)c(C)c1	none
NS(=O)(=O)c1ccc(CNC(=O)Cn2nc(C(F)F)cc2C(F)F)cc1	none (no result: Diaphorase inh, G6PDH CS)
CC(SC1=NCCN1S(=O)(=O)c1ccccc1)c1ccccc1 (configuration not stated)	PfGluPho inh 62 (no result: Diaphorase inh, G6PDH CS) | PfGluPho conf inactive
CCOC(=O)c1sc(N)c(C(=O)Nc2ccccc2OC)c1C	PfGluPho inh 66 | PfGluPho conf inactive
C=CCSC1=N/C(=C\c2ccc3c(c2)OCO3)C(=O)S1	none
CCCCNC(=O)CSc1nc2ccc(C)cc2[nH]1	none
COc1ccc(C(=O)OCC2CC(c3ccccc3)=NO2)cc1OC (configuration not stated)	none
Cc1cc(NC(=O)COC(=O)c2cc(S(=O)(=O)N(C)C)ccc2Cl)no1	none (no result: Diaphorase inh, G6PDH CS)
CCc1c(C)sc(NC(=O)C2CCCCC2C(=O)O)c1C(N)=O (configuration not stated)	PfGluPho inh 73.9 | PfGluPho conf inactive
